What all share (type): functional
Experiment [1] has as its system PC-12. The experiment in a line: Antioxidant effect against hydrogen peroxide-induced impairment in PC12 cells assessed as cell viability at 50 uM by MTT assay relative to control. The following applies: Rattus norvegicus, read-out: Activity. Summed up: (§1)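 PC12 cells seeded in RPMI 1640 with 10% newborn bovine serum; after 24 h, compound (0.4–50 µM) added together with freshly prepared H2O2 (0.2 mM final) in PBS for 1 h. Then MTT (0.5 mg/mL in PBS) for 4 h, lysis with 5% i-BuOH/10% SDS/0.004% HCl overnight, OD 570 nm; viability as % of untreated control; n = 5, mean ± SD.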
(Tetrazolium dyes change colour on reduction, which living cells bring about.)

Experiment [2] has as its system PC-12. The experiment in a line: Antioxidant effect against hydrogen peroxide-induced impairment in PC12 cells assessed as cell viability at 2 uM by MTT assay relative to control. The following applies: Rattus norvegicus, read-out: Activity. The method in brief:
as §1

For experiment [3], the system named is Radical scavenging activity. The experiment in a line: Antioxidant effect assessed as DPPH radical scavenging activity. The method in brief:
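Compound at five concentrations (0.16–100.0 µM) mixed 1:1 with 0.1 mM DPPH in EtOH, 30 min at 37 °C, absorbance at 517 nm. Scavenging % = (Acontrol − Asample)/Acontrol × 100; IC50 from concentration series.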

In experiment [4] the test system is PC-12. The experiment in a line: Antioxidant effect against hydrogen peroxide-induced impairment in PC12 cells assessed as cell viability at 10 uM by MTT assay relative to control. To be noted: Rattus norvegicus, read-out: Activity. Summed up: as §1
For experiment [5], the system named is PC-12. The experiment in a line: Antioxidant effect against hydrogen peroxide-induced impairment in PC12 cells assessed as cell viability at 0.4 uM by MTT assay relative to control. The following applies: Rattus norvegicus, read-out: Activity. Summed up:
as §1

Broadly, the IC50 is the midpoint of a concentration-inhibition curve.

Take `COc1cc(C(O)C(CO)Oc2c(OC)cc([C@@H]3Oc4c(OC)cc(/C=C/C=O)cc4[C@H]3CO)cc2OC)ccc1O` (stereo not given in full): the viability at 50 µM in the experiment with PC-12 [1] was determined as 64.8%. Further, the viability at 2 µM in the experiment on PC-12 [2] worked out at 56.8%. For the same compound, the IC50 in experiment [3] amounted to 147 µM. In addition, in the experiment with PC-12 [4], the viability at 10 µM amounted to 62.6%. Also, the viability at 0.4 µM in the experiment on PC-12 [5] stood at 56.9%.
Taken in the same sequence, the figures for `COc1cc2c(c(OC)c1O)[C@@H](CO)[C@@H](c1cc(OC)c(OC)c(OC)c1)O2` were 55%, 58%, 45 µM, 58.2% and 61.4%.
With `CCOC(c1ccc(O)c(OC)c1)C(O)CO` (stereo not given), in the experiment on PC-12 [1], the viability at 50 µM came out at 57.3%. In addition, the viability at 2 µM with PC-12 [2] was 54.9%. In addition, in experiment [3], the IC50 turned out to be 132 µM. Also, the viability at 10 µM in the experiment with PC-12 [4] stood at 56.8%. For the same compound, the viability at 0.4 µM in the experiment on PC-12 [5] was 54.1%.
Taken in the same sequence, the figures for `COc1cc([C@H](O)[C@@H](CO)Oc2c(OC)cc([C@@H]3OC[C@@H]4[C@H]3CO[C@H]4c3cc(OC)c(O[C@H](CO)[C@@H](O)c4cc(OC)c(O)c(OC)c4)c(OC)c3)cc2OC)ccc1O` were 54.1%, 54.3%, 87 µM, 54.7% and 51.9%.
For `COc1cc(C(O)C(CO)Oc2ccc(C(O)C(CO)Oc3c(OC)cc([C@@H]4Oc5c(OC)cc(/C=C/C=O)cc5[C@H]4CO)cc3OC)cc2OC)ccc1O` (stereo not given in full), the viability at 50 µM in the experiment with PC-12 [1] was determined as 55.9%. Moreover, the viability at 2 µM with PC-12 [2] was 47.9%. In addition, the IC50 in experiment [3] worked out at 201 µM. Also, in the experiment on PC-12 [4], the viability at 10 µM was 64.4%. Besides, in the experiment with PC-12 [5], the viability at 0.4 µM was found to be 52.8%.
With `COc1cc(C(O)C(CO)Oc2c(OC)cc(C(O)C(CO)Oc3c(OC)cc([C@@H]4Oc5c(OC)cc(/C=C/C=O)cc5[C@H]4CO)cc3OC)cc2OC)ccc1O` (stereo not given in full), in the experiment with PC-12 [1], the viability at 50 µM turned out to be 51%. For the same compound, in the experiment with PC-12 [2], the viability at 2 µM was 54.7%. Besides, the IC50 in experiment [3] amounted to 127 µM. Moreover, the viability at 10 µM in the experiment with PC-12 [4] amounted to 55.2%. Besides, in the experiment on PC-12 [5], the viability at 0.4 µM was 50.3%.
Taken in the same sequence, the figures for `COc1cc(C(O)C(CO)Oc2c(OC)cc([C@@H]3OC[C@@H]4C(=O)OC[C@@H]43)cc2OC)ccc1O` (stereo not given in full) were 45.7%, 61.8%, 72 µM, 59.4% and 59.3%.
In the case of `COc1cc([C@H](O)[C@@H](CO)Oc2c(OC)cc([C@@H]3OC[C@@H]4[C@H]3CO[C@H]4c3cc(OC)c(O[C@H](CO)[C@@H](O)c4ccc(O)c(OC)c4)c(OC)c3)cc2OC)ccc1O`, the viability at 50 µM in the experiment on PC-12 [1] came to 55.3%. Moreover, the viability at 2 µM with PC-12 [2] was found to be 53.2%. Also, the IC50 in experiment [3] worked out at 55 µM. For the same compound, the viability at 10 µM with PC-12 [4] came to 54.3%. For the same compound, the viability at 0.4 µM with PC-12 [5] worked out at 52.2%.
Taken in the same sequence, the figures for `CC1=NN(c2ccccc2)C(=O)C1` [EDARAVONE] were 25.6%, 53.1%, 27 µM, 47.8% and 55.5%.
